Screens: PubChem, Johns Hopkins Ion Channel Center
KCNQ1 block – blocks the human KCNQ1 potassium channel. CHO-K1 KCNQ1, FluxOR thallium flux fluorescence; hits give high values. B-score at 10 µM. 310,000 tested, 1.3% active. AID 2642;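 active = compounds whose thallium flux B-score, printed positive for inhibition, exceeds three library SD while starting fluorescence stays within three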;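 note: channel opened by potassium depolarization with thallium stimulus after 20 min compound exposure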
KCNQ1 pot – potentiates or activates the human KCNQ1 potassium channel; 310,000 tested, 0.35% active; B-score at 10 µM; CHO-K1 KCNQ1, thallium flux FluxOR fluorescence; hits give high values; AID 2648; P51787;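 active = fluorescence ratio B-score, a plate-corrected score, at least three library SD, with initial intensity B-score within 5 SD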
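System: CHO-K1 cells stably expressing KCNQ1 / Medium: assay buffer for compound exposure, DMSO matched across wells / Reagent: thallium- and potassium-containing depolarizing buffer / Compound: one concentration, matched DMSO / Incubation: 20 min compound pretreatment at room temperature / Measured by: kinetic FluxOR fluorescence, 10 s baseline plus 110 s post-stimulus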
hERG protect – shields human hERG channel from block by proarrhythmic agents; Q12809; CHO-hERG, FluxOR thallium flux, dofetilide IC70 present; activation (rescue from dofetilide block), less the hit threshold, % at 10 µM; 310,000 tested, 0.51% active; AID 1511;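 active = activation above the mean of controls blocked by dofetilide plus 5 SD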;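 note: thallium influx through hERG after potassium depolarization seen as dye fluorescence rise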
KCNK3 inh – human KCNK3 channel inhibition, primary screen; 340,000 tested, 0.84% active; CHO-KCNK3 thallium flux, FluxOR fluorescence; hits give low values; O14649; AID 602410; B-score at 10 µM;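 active = B-score under library mean minus 4 SD, starting fluorescence ratio at most library mean plus 5 SD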;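 note: more negative B-score means stronger inhibition of thallium flux through KCNK3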
Target sequence (O14649 whole entry, looked up): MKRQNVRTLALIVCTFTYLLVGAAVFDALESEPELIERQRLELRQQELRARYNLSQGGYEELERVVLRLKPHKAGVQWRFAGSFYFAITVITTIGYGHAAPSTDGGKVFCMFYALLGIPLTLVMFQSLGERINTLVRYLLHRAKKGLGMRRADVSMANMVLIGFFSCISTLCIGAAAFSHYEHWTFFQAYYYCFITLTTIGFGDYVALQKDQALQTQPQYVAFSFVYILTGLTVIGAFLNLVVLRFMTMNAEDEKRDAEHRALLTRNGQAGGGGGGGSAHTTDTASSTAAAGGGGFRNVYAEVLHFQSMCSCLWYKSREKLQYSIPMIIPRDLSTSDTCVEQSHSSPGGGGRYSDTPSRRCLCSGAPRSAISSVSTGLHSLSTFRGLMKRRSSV
KCNK9 block – blocks the human KCNK9 two-pore domain potassium channel; Q9NPC2; HEK293 KCNK9, FluxOR thallium flux fluorescence; hits give low values; B-score at 10 µM; 310,000 tested, 1.2% active;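 active = ratio B-score over 3 SD below the library mean, with starting fluorescence within 5 SD of its mean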;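 note: negative B-score means less thallium flux so channel inhibition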
KCNK9 inh conf – confirmation of human KCNK9 potassium channel inhibitors; shares compounds with KCNK9 block; HEK293 KCNK9 cells, FluxOR thallium flux fluorescence; inhibition, % at 10 µM; 4,900 tested, 43% active; AID 492992;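 active = thallium signal inhibited by more than 5 SD of the compound-free buffer control wells, on both duplicate plates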
Kir2-1 spec – selectivity of KCNK9 modulators against mouse Kir2.1; shares compounds with KCNK9 block; Kir2.1 cells, FluxOR thallium flux fluorescence; inhibition, % at 10 µM; 4,900 tested, 4% active; AID 492993;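 active = thallium signal drop more than 5 SD beyond the mean of the no-compound control wells, seen in both duplicate plates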;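 note: signal is fluorescence rise after thallium addition divided by baseline fluorescence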
HEK293 Tl ctr – second counter-screen for KCNK9 modulators: effect in non-induced cells. non-induced KCNK9-HEK293, FluxOR thallium flux. 4,900 tested, 40% active. inhibition, % at 10 µM. AID 492997. shares compounds with KCNK9 block;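 active = thallium signal drop beyond 5 SD of the untreated control mean, on both duplicate plates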
Each line names hits and unclear results; the compound was inactive in the other large screens (follow-up assays come after a bar, where shown). Hits are enriched below; roughly 3.1% of the tested compounds scored in any of these assays.

COC(=O)c1ccc(N2C(=O)CC(SCC(=O)Nc3ccc(OC)cc3)C2=O)cc1 (stereo not given)	none
CC(C)(C)OC(=O)NCCCCCc1nnc(SCc2ccccc2F)o1	none | KCNK9 inh conf inactive | Kir2-1 spec inactive | HEK293 Tl ctr inactive
Cc1ccc(CN2CCN(/N=C/c3cc(Br)ccc3F)CC2)cc1	none
Cc1cc(Cl)cc2c(N=Nc3ccccc3C(=O)O)c(O)[nH]c12	none | KCNK9 inh conf inactive | Kir2-1 spec inactive | HEK293 Tl ctr inactive
Cc1ccc(C(=O)O)cc1N=Cc1cc(Br)cc(Br)c1O	none
COc1cccc(C(=O)N2CCCC(Nc3ccc(C)c(C)c3)C2)c1 (stereo not given)	none | KCNK9 inh conf inactive | Kir2-1 spec inactive | HEK293 Tl ctr inactive
O=C(COC(=O)CC1Sc2ccccc2NC1=O)NCc1ccccc1 (stereo not given)	none
Cc1cccc(NC(=O)C2C3CCCCC32)c1 (stereo not given)	none
O=C(C(c1ccccc1)c1ccccc1)N1CCCc2ccccc21	KCNK9 block -11 | KCNK9 inh conf 43.5% | Kir2-1 spec inactive | HEK293 Tl ctr 42.5%
CCOC(=O)C1CCN(Cc2cn(C)nc2-c2ccc(Oc3ccccc3)cc2)CC1	none | KCNK9 inh conf inactive | Kir2-1 spec inactive | HEK293 Tl ctr inactive
O=C(NCc1ccccc1F)C1CCCN1C(=O)Nc1ccccc1 (stereo not given)	none
CCc1ccc(/C=C2\SC(=S)N(CCCC(=O)Nc3ccccc3C(=O)O)C2=O)cc1	none | KCNK9 inh conf inactive | Kir2-1 spec inactive | HEK293 Tl ctr inactive
Clc1cccc(-c2cc3nc4c(c(NCc5ccco5)n3n2)CCCC4)c1	KCNK9 block -9.41 | KCNK9 inh conf 29.5% | Kir2-1 spec inactive | HEK293 Tl ctr 32.5%
COc1ccc(NC(=O)CSc2nnc(C3CCCCC3)n2-c2ccccc2)cc1	none | KCNK9 inh conf inactive | Kir2-1 spec inactive | HEK293 Tl ctr inactive
Cc1ccc2ccc(C(Nc3ccccn3)c3ccccc3)c(O)c2n1 (stereo not given)	none | KCNK9 inh conf inactive | Kir2-1 spec inactive | HEK293 Tl ctr inactive
CSc1ncnc2[nH]ccc12	none (no result: KCNQ1 block, KCNQ1 pot, hERG protect, KCNK9 block)
O=[N+]([O-])c1ccccc1SN(Cc1ccccc1)c1ccccn1	KCNK9 block -8.6 | KCNK9 inh conf 40% | Kir2-1 spec inactive | HEK293 Tl ctr 44%
Cc1cccc(C2(c3cccc(C)c3)OC(=O)c3ccccc32)c1	KCNK9 block -18.6 | KCNK9 inh conf 78.0% | Kir2-1 spec inactive | HEK293 Tl ctr 43.0%
CCOc1ccccc1N1CCN(Cc2ccc(Br)s2)CC1	none | KCNK9 inh conf inactive | Kir2-1 spec inactive | HEK293 Tl ctr inactive
Cc1cc(Cl)ccc1OCCCC(=O)N1CCCc2ccccc21	none | KCNK9 inh conf inactive | Kir2-1 spec 67% | HEK293 Tl ctr inactive
COCCCNC(=O)Cn1ccc(N)nc1=O	none (no result: KCNQ1 block, KCNQ1 pot, hERG protect, KCNK9 block)
COc1ccccc1N=Cc1c(C)[nH]n(-c2ccc(C)cc2C)c1=O	none
CCOC(=O)N1CCN(c2ccc3nnnn3n2)CC1	none
Cc1cc2cc(CNC(=O)Nc3ccccc3)ccc2[nH]1	none
CCOC(=O)C1(Cc2ccccc2)CCCN(C(=O)c2cnn(CC)c2)C1 (stereo not given)	none
Cc1ccc2c(CN3CCN(Cc4ccccc4)CC3)cc(=O)oc2c1C	none | KCNK9 inh conf inactive | Kir2-1 spec inactive | HEK293 Tl ctr inactive
O=[N+]([O-])c1cc(-c2nc(-c3ccncc3)no2)cc([N+](=O)[O-])c1	none
Cn1c(=O)c(C(=O)c2ccccc2)nc2ccccc21	none
COc1cccc(NC(=O)CSc2nc3c(sc4ccccc43)c(=O)n2CCN(C)C)c1	none
COc1ccc(/C=C2\CCCC3C2=NN(C(=O)CSc2ncn[nH]2)C3c2ccc(OC)cc2)cc1 (stereo not given)	none
O=C(Nc1cccc(S(=O)(=O)N2CCCCCC2)c1)C1CCN(C(=O)c2ccc(F)cc2)CC1	none | KCNK9 inh conf inactive | Kir2-1 spec inactive | HEK293 Tl ctr inactive
O=S(=O)(c1ccccc1)N(CC(O)Cn1c2ccccc2c2ccccc21)c1ccccc1 (stereo not given)	KCNK9 block -11 | KCNK9 inh conf 40% | Kir2-1 spec inactive | HEK293 Tl ctr 25%
COc1cccc(CN2CCN(Cc3cc(OC)c(OC)cc3[N+](=O)[O-])CC2)c1	none | KCNK9 inh conf inactive | Kir2-1 spec inactive | HEK293 Tl ctr inactive
O=C(CCS(=O)(=O)Cc1ccccc1)N1CCc2ccccc2C1	none | KCNK9 inh conf inactive | Kir2-1 spec inactive | HEK293 Tl ctr inactive
O=C(CCCN1C(=O)/C(=C\c2ccccc2)SC1=S)Nc1ccc(C(=O)O)cc1	none
O=C(Nc1cccc(S(=O)(=O)N2CCCCCC2)c1)C1CCN(C(=O)c2ccc(Cl)cc2)CC1	none | KCNK9 inh conf inactive | Kir2-1 spec inactive | HEK293 Tl ctr inactive
CC(O)CNc1nc2sc3c(c2c(=O)n1CCc1ccccc1)CCCCC3 (stereo not given)	none | KCNK9 inh conf inactive | Kir2-1 spec inactive | HEK293 Tl ctr inactive
C=C(C)COc1ccc(-c2ncncc2-c2ccc(Br)cc2)c(O)c1	none | KCNK9 inh conf inactive | Kir2-1 spec inactive | HEK293 Tl ctr inactive
COc1cccc([C@@H]2Oc3ccc(OC)cc3C(=O)[C@H]2OC(=O)N[C@H](C)C2CCCCC2)c1	KCNK9 block -8.7 (no result: KCNK3 inh) | KCNK9 inh conf 49% | Kir2-1 spec inactive | HEK293 Tl ctr 42%
Cc1nc(C)c(-c2ccc(SCc3ccc(Cl)cc3)nn2)s1	none | KCNK9 inh conf inactive | Kir2-1 spec inactive | HEK293 Tl ctr inactive
CCOc1ccc(N(C)Cc2cc(=O)oc3ccc(OCC)cc23)cc1	KCNK9 block -11 | KCNK9 inh conf 42% | Kir2-1 spec inactive | HEK293 Tl ctr 32%
Cc1[nH]c2ccccc2c1C(=O)COc1ccccc1F	none
OCC[C@@H]1C[C@@H](O)[C@H](O)[C@]2(Cc3ccccc3CCO2)O1	none
CCCCN1C[C@H](Cc2ccccc2)[C@@H](CC(=O)Nc2ccccc2)C1=O	none
O=C(c1ccc(F)c(S(=O)(=O)N2CCOCC2)c1)N1CCc2ccccc21	none | KCNK9 inh conf inactive | Kir2-1 spec inactive | HEK293 Tl ctr inactive
Clc1cccc(CN2CCN(Cc3nc(CCc4ccccc4)no3)CC2)c1	none | KCNK9 inh conf inactive | Kir2-1 spec inactive | HEK293 Tl ctr inactive
COc1cc(NS(=O)(=O)c2ccc(NC(=S)NC(=O)c3sc4cc(F)ccc4c3Cl)cc2)nc(OC)n1	none
